{"data": "Experimental data gathered from unrelated publications", "MAOA": "Amine oxidase [flavin-containing] A (MAOA, Homo sapiens, UniProt P21397)", "CTSS": "Cathepsin S (CTSS, Homo sapiens, UniProt P25774)", "ADRA1A": "Alpha-1A adrenergic receptor (ADRA1A, Homo sapiens, UniProt P35348)", "note": "Compare with care: the assays were run in different laboratories."}
{"Structure (SMILES)": "COCc1c(-c2cc3cc(C)cc(OC)c3s2)c2c(N)ncnn2c1CN1CCNC(=O)C1", "target": "MAOA", "read-out": "enzyme activity", "mode": "inhibitor", "concentration": "10 µM", "inhibition [%]": -3}
{"Structure (SMILES)": "C#Cc1n[nH]c2c(-c3cn(C(C)c4ccccn4)c(=O)[nH]c3=O)cc(F)cc12 (centres unmarked)", "target": "High affinity nerve growth factor receptor (NTRK1, Homo sapiens, UniProt P04629)", "read-out": "enzyme activity", "mode": "inhibitor", "concentration": "1 µM", "inhibition [%]": 13.1}
{"Structure (SMILES)": "Nc1ncnc2c1ncn2[C@@H]1O[C@H](CNS(=O)(=O)c2ccc3ccccc3c2)[C@@H](O)[C@H]1O", "target": "Protein arginine N-methyltransferase 3 (PRMT3, Homo sapiens, UniProt O60678)", "read-out": "enzyme activity", "mode": "inhibitor", "concentration": "10 µM", "inhibition [%]": -5}
{"Structure (SMILES)": "O=c1ccoc2ccc(OCCCCN3CCCCC3)cc12", "target": "MAOA", "read-out": "enzyme activity", "mode": "inhibitor", "method": "fluorescence", "concentration": "10 µM", "inhibition [%]": 16}
{"Structure (SMILES)": "O=C(Nc1ccc([N+](=O)[O-])cc1[N+](=O)[O-])c1ccc2c(c1)OCO2", "target": "MAOA", "read-out": "enzyme activity", "mode": "inhibitor", "concentration": "1 µM", "time": "20 min", "inhibition [%]": 44}
{"Structure (SMILES)": "Cc1ccc2nc(N3C(=O)C(O)=C(C(=O)OC(C)(C)C)C3c3ccc(-c4ccc(Cl)cc4)o3)sc2c1 (centres unmarked)", "target": "UDP-N-acetylglucosamine 1-carboxyvinyltransferase (murA, Escherichia coli K-12, UniProt P0A749)", "read-out": "enzyme activity", "mode": "inhibitor", "concentration": "20 µM", "inhibition [%]": 88}
{"Structure (SMILES)": "C#Cc1n[nH]c2c(-c3cn([C@@H](C)c4ccccc4)c(=O)[nH]c3=O)cc(F)cc12", "target": "Focal adhesion kinase 1 (PTK2, Homo sapiens, UniProt Q05397)", "read-out": "enzyme activity", "mode": "inhibitor", "concentration": "0.1 µM", "inhibition [%]": 3.8}
{"Structure (SMILES)": "C[C@H](C(=O)N[C@H]1COc2ccccc2[C@@H]1S(C)(=O)=O)c1ccc(F)cc1", "target": "MAOA", "read-out": "cell-free assay", "mode": "inhibitor", "concentration": "10 µM", "inhibition [%]": -2}
{"Structure (SMILES)": "Cn1cc(-c2cccc(N3CCc4c(sc5c4CC(C)(C)C5)C3=O)c2CO)cc(Nc2ccncn2)c1=O", "target": "Cyclin-dependent kinase 5, with p25 (CDK5, Homo sapiens, UniProt Q00535)", "read-out": "enzyme activity", "mode": "inhibitor", "concentration": "1 µM", "inhibition [%]": 2}
{"Structure (SMILES)": "CCOC(=O)c1ccc(OC(=O)CCCCCNC(=N)N)cc1", "target": "CTSS", "read-out": "enzyme activity", "mode": "inhibitor", "concentration": "10 µM", "inhibition [%]": 4}
{"Structure (SMILES)": "Clc1ccc2c(C3CCN(CCc4c[nH]c5ccccc45)CC3)c[nH]c2c1", "target": "ADRA1A", "read-out": "ligand displacement", "method": "radioligand", "concentration": "10 µM", "inhibition [%]": 108}
{"Structure (SMILES)": "CC(C)C[C@H](NC(=O)[C@H]1O[C@@H]1C(=O)O)C(=O)NCCCCN=C(N)N", "target": "CTSS", "read-out": "enzyme activity", "mode": "inhibitor", "concentration": "5 nM", "inhibition [%]": 18}
{"Structure (SMILES)": "CCN(CC)CCCC[C@H](NC(=O)[C@H](CC(C)C)NC(=O)[C@H](C)NC(=O)[C@H](Cc1ccccc1)NC(=O)c1ccc(C(C)(C)C)cc1)C(=O)N[C@@H](CO)C(=O)OC", "target": "Kappa-type opioid receptor (Oprk1, Rattus norvegicus, UniProt P34975)", "read-out": "ligand displacement", "method": "radioligand", "concentration": "10 µM", "inhibition [%]": 91}
{"Structure (SMILES)": "N=C(N)c1ccc2cc(OC(=O)c3ccc(N=C(N)N)cc3)ccc2c1", "target": "Dipeptidyl peptidase 3 (DPP3, Homo sapiens, UniProt Q9NY33)", "read-out": "enzyme activity", "mode": "inhibitor", "concentration": "10 µM", "inhibition [%]": 3}
{"Structure (SMILES)": "O=C(NC[C@H](O)CO)[C@@H]1C[C@H](c2ccccc2)CCN1 (mixture of isomers)", "target": "ADRA1A", "read-out": "ligand displacement", "method": "radioligand", "concentration": "10 µM", "inhibition [%]": -16.2}
{"Structure (SMILES)": "CN(C)C(=O)COC(=O)Cc1ccc(OC(=O)c2ccc(NC(=N)N)cc2)cc1", "target": "Ubiquitin carboxyl-terminal hydrolase 2 (USP2, Homo sapiens, UniProt O75604)", "read-out": "enzyme activity", "mode": "inhibitor", "concentration": "10 µM", "inhibition [%]": 1}
{"Structure (SMILES)": "O=C(Nc1cccnn1)N1CCN([C@@H]2CCOc3cc(C(F)(F)F)ccc32)CC1", "target": "Angiotensin-converting enzyme 2 (ACE2, Homo sapiens, UniProt Q9BYF1)", "read-out": "enzyme activity", "mode": "inhibitor", "concentration": "20 µM", "inhibition [%]": 3}
